ChEMBL document CHEMBL1138889, “Development of N-2,4-pyrimidine-N-phenyl-N'-phenyl ureas as inhibitors of tumor necrosis factor alpha (TNF-alpha) synthesis. Part 1” (Bioorg Med Chem Lett, 2006)

Molecular target: T1, Mitogen-activated protein kinase 14 (Homo sapiens, UniProt Q16539)
Assay: Inhibition of LPS-stimulated TNFalpha production in human THP1 cells
Format: functional, cell-based, THP-1
Details: not given
Method in brief: (§1)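 THP-1 human monocytic cells, in duplicate cultures, were preincubated with or without inhibitor for 15 min. TNF-α release was then stimulated with LPS at 1 µg/ml final. Secreted TNF-α was quantified by ELISA 4 h after stimulation. Cell viability after the 4 h incubation was assessed by MTS assay.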

T1 sequence (Q16539 whole entry): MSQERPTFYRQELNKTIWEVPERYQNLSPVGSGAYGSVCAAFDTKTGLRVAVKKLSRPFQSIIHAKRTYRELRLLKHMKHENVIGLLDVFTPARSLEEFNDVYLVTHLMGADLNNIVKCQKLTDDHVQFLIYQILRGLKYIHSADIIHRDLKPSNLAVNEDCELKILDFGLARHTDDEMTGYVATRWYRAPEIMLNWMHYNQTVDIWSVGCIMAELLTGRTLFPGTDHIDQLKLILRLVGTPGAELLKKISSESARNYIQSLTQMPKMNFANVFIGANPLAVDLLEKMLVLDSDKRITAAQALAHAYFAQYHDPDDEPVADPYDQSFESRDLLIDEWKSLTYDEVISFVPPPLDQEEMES

SMILES	IC50 [nM]
Cc1ccccc1NC(=O)N(c1ccc(F)cc1)c1ccnc(N[C@@H](C)C(C)(C)O)n1	176
COC[C@H](C)Nc1nccc(N(C(=O)Nc2ccccc2Cl)c2ccc(F)cc2)n1	3100
C[C@H](Nc1nccc(N(C(=O)Nc2ccccc2Cl)c2ccc(F)cc2)n1)C(C)(C)O	122
O=C(Nc1ccccc1Cl)N(c1ccc(F)cc1)c1ccnc(N2CCOCC2)n1	> 5000
C[C@H](Nc1nccc(N(C(=O)Nc2ccccc2Cl)c2ccc(F)cc2)n1)c1ccccc1 (stereo in doubt; 5h)	843
C[C@H](Nc1nccc(N(C(=O)Nc2ccccc2Cl)c2ccccc2)n1)C(C)(C)O	718
C[C@H](Nc1nccc(N(C(=O)Nc2ccccc2Cl)c2ccc(F)cc2)n1)c1ccccc1 (stereo in doubt; 5i)	> 5000
COC[C@H](C)Nc1nccc(N(C(=O)Nc2ccccc2Cl)c2ccc(N(C)C)cc2)n1	> 5000

The next lines start with the values.

IC50 [nM]	SMILES
135	COc1ccc(N(C(=O)Nc2ccccc2C)c2ccnc(N[C@@H](C)C(C)(C)O)n2)cc1
2880	COC[C@H](C)Nc1nccc(N(C(=O)Nc2ccccc2F)c2ccc(F)cc2)n1
> 5000	COCC(C)Nc1nccc(N(N)C(=O)Nc2ccccc2Cl)n1 (single isomer, unassigned)
3650	COC[C@H](C)Nc1nccc(N(C(=O)Nc2ccccc2C)c2ccc(F)cc2)n1
> 5000	COC[C@H](C)Nc1nccc(N(C)C(=O)Nc2ccccc2C)n1
1420	CCCS(=O)(=O)N1CCC(Nc2nccc(N(C(=O)Nc3ccccc3Cl)c3ccc(F)cc3)n2)CC1
3610	CCOC(=O)N1CCC(Nc2nccc(N(C(=O)Nc3ccccc3Cl)c3ccc(F)cc3)n2)CC1
> 5000	Cc1ccccc1NC(=O)N(c1ccc(N(C)C)cc1)c1ccnc(N[C@@H](C)c2ccccc2)n1
> 5000	CN1CCN(c2nccc(N(C(=O)Nc3ccccc3Cl)c3ccc(F)cc3)n2)CC1
6160	C[C@H](Nc1nccc(N(C(=O)Nc2ccccc2Cl)c2cccc(F)c2)n1)c1ccccc1
1000	COC[C@H](C)Nc1nccc(N(C(=O)Nc2ccccc2C)c2ccccc2)n1
539	O=C(Nc1ccccc1Cl)N(c1ccc(F)cc1)c1ccnc(NC2CCOCC2)n1
> 5000	COC[C@H](C)Nc1nccc(N(C(=O)Nc2ccc(C(F)(F)F)cc2)c2ccc(F)cc2)n1
92	COc1ccc(N(C(=O)Nc2ccccc2Cl)c2ccnc(N[C@@H](C)C(C)(C)O)n2)cc1

Molecular target: T1, Mitogen-activated protein kinase 14
Assay: Inhibition of LPS-stimulated TNFalpha production in human THP1 cells at 1 uM
Format: functional, cell-based
Details: THP-1
Method in brief: as §1

inhibition [%]	SMILES
63	C[C@H](Nc1nccc(N(C(=O)Nc2c(Cl)cccc2Cl)c2ccc(F)cc2)n1)C(C)(C)O
